Screening results: PubChem BioAssay, several laboratories
GASC-1 inh: inhibitors of GASC-1 histone demethylase, primary screen, biochemical, fluorescence, DELFIA europium. Lysine-specific demethylase 4C (Homo sapiens), Q9H3R0. GST-JMJD2C(1-420) H3K9me3 demethylation. inhibition, % at 2.35 µM. actives 0.069% (n = 330,000);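 active means more than half of a compound's replicate wells show inhibition beyond 50%, single wells judged on their own value; inconclusive means some, but no more than half, of replicates pass 50% inhibition; inactive means no replicate passes 50% inhibition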;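 further: signal counts dimethyl H3K9 product captured on neutravidin plate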
Target sequence (Q9H3R0 1-420 limits assumed): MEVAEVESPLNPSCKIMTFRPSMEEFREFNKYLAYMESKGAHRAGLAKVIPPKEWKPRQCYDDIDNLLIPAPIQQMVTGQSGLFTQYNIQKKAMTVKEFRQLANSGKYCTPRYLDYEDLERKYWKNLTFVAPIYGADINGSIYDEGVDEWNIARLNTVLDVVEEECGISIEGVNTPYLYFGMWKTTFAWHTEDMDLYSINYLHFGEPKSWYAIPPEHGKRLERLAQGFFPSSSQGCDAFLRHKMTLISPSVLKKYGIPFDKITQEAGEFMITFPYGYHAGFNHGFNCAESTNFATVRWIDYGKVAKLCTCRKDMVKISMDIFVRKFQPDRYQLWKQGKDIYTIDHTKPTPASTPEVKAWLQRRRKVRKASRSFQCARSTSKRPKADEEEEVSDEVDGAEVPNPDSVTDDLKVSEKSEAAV
SR-BI DiI inh: inhibitors of SR-BI mediated HDL lipid uptake, primary screen, ldlA[mSR-BI] cells, fluorescence, single point | Scavenger receptor class B member 1 (Mus musculus), Q61009 | ldlA[mSR-BI] CHO cells, DiI-HDL uptake fluorescence, 3 h | inhibition, % at 12.5 µM | actives 0.96% (n = 320,000);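 active means mean replicate inhibition of at least 70% and a set share of replicates each scoring 70 or more; inconclusive means meets just one of the two criteria; inactive means fails both criteria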
GAA850 FXN act: FXN promoter activators, primary screen, cell-based, luciferase luminescence, HEK293 lucGAA850; HEK293 lucGAA850 FXN promoter luciferase reporter, 24 h; percent of 10 µM SAHA response; activation, % at 6 µM; actives 0.56% (n = 360,000);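 active means activation above the average of all compounds screened plus 3 SD, cutoff fixed separately per campaign, cut at about 7.5% in these data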
AHR activator: AHR activators, primary screen, cell-based, luminescence, luciferase reporter, human; activation, % at 5 µM; actives 2.5% (n = 320,000); AHR-responsive luciferase reporter cells; Aryl hydrocarbon receptor (Homo sapiens), P35869; in the data active means activation above about 47%
SR-BI uptake up: activators of SR-BI mediated DiI-HDL uptake, primary screen, ldlA[mSR-BI] CHO cells, DiI fluorescence | 3 h; 100 = double the neutral-control signal | AID 504775, 2011 | activation, % at 12.5 µM | actives 0.096% (n = 320,000);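 active means mean replicate activation of at least 60% and every replicate at or above 60%; inconclusive means mean or all-replicate condition met, but not both; inactive means mean below 60% and not all replicates reaching 60%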
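Material – SR-BI-overexpressing, LDLR-lacking CHO cells · Medium – BSA-supplemented, HEPES-buffered Ham's F12, pH 7.4 · Doses – single concentration · Times – compound with DiI-HDL co-incubation, 3 h at 37 °C · Measured by – bottom-read fluorescence, 550/595 nm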
A number is an active result; 0 = inactive; ? = inconclusive; - = not tested or not shown. Hits are enriched below; roughly 3.7% of the tested compounds scored in any of these assays.

SMILES | GASC-1 inh | SR-BI DiI inh | GAA850 FXN act | AHR activator | SR-BI uptake up
CC1=C(/C=C/C(C)=N\NC(=O)c2ccncc2)C(C)(C)CCC1 | 0 | 87.1 | 0 | 0 | 0
COc1ccc(-c2cc(C(=O)N/N=C/c3cccnc3)c3ccccc3n2)cc1 | 0 | 0 | 0 | - | 0
CCN1CCN(c2cc(N3CCN(C(=O)c4ccco4)CC3)c3c4c(onc24)-c2ccccc2C3=O)CC1 | 0 | 0 | 0 | 0 | 0
COc1ccc(/C=N/NC(=O)c2cccnc2)cc1CSc1nc2ccccc2s1 | 0 | 0 | 0 | 54 | 0
O=C(CN1CCN(C(=O)CNC(=O)c2ccc(N3CCCC3=O)cc2)CC1)Nc1ccccc1Cl | 0 | 0 | 0 | 0 | 0
N#Cc1nc(-c2ccc(Cl)cc2)oc1NCCc1ccccn1 | 0 | 0 | 0 | 0 | 0
Cc1c(N=C2NN=C(c3c[nH]c4ccccc34)CS2)c(=O)n(-c2ccccc2)n1C | 0 | 0 | 0 | 56 | 0
O=[N+]([O-])c1ccc(/C=C/c2ccc3cccc([N+](=O)[O-])c3n2)cc1 | 0 | 0 | 0 | 106 | 0
Cc1ccnc(Nc2nc(-c3ccc(O)cc3O)cs2)c1 | 0 | 83 | 0 | 0 | 0
COc1ccccc1-c1cc(C(=O)Nc2sc3c(c2C#N)CCC(C)C3)c2ccccc2n1 (configuration not stated) | 0 | 86 | 0 | 0 | 0
CN(Cc1ccccc1)C(=O)c1cc2cc(F)ccc2[nH]1 | 0 | 0 | 0 | 62 | 0
Cc1[nH]c2ccccc2c1N=Nc1ccccc1F | 0 | 0 | 0 | 51 | 0
COc1ccc(-c2cn3cccnc3n2)cc1F | 0 | 0 | 0 | 0 | 0
N#Cc1c(NC(=O)CSc2ncn[nH]2)sc2c1CCCC2 | 0 | 0 | 0 | 0 | 0
COc1ccccc1C(=O)NNC(=S)NC(=O)c1sc2ccccc2c1Cl | 0 | 0 | 0 | 48 | 0
C/C(CS(=O)(=O)c1ccc(Cl)cc1)=N/NC(N)=S | 0 | 0 | 0 | 0 | 0
COc1cc(/C=N/NC(=O)c2cccnc2)ccc1OC(=O)c1cc(OC)c(OC)c(OC)c1 | 0 | 73 | 0 | 0 | 0
CN1CCC(N(C)C(=S)Nc2ccc(F)cc2)CC1 | 0 | 0 | 0 | 0 | 0
O=C(N/N=C/c1ccccn1)c1cc(-c2ccc(Br)cc2)nc2ccccc12 | 0 | 76 | 0 | 0 | 0
CCCC(=O)N1CCN(c2ccc(NC(=O)c3cc4ccccc4o3)cc2Cl)CC1 | 0 | 0 | 0 | 0 | 0
CCOC(=O)CC(=O)CSc1nc2c(cc1C#N)CCCCCC2 | 0 | 0 | 0 | 0 | 0
Cc1nn(CCOc2ccccc2)c(=O)n1-c1c(F)cccc1F | 0 | 0 | 0 | 0 | 0
NC(=S)N=Nc1c(O)[nH]c2ccccc12 | 0 | 0 | 0 | 0 | 0
Cc1ccccc1-n1ncc2c1CC(C)(C)CC2NC(=O)CCC(F)(F)F (configuration not stated) | 0 | 0 | 0 | 0 | 0
CCC(=O)Nc1nnc(-c2cccs2)s1 | 0 | 0 | 0 | 74 | 0
SMILES | GASC-1 inh | SR-BI DiI inh | GAA850 FXN act | AHR activator | SR-BI uptake up
CCNc1nc(NC(C)C)nc(SCCOc2ccc(C)cc2)n1 | 0 | 0 | 0 | 47.1 | 0
COc1ccc(C(=O)C[n+]2ccc3ccccc3c2C)cc1 | 0 | 0 | 0 | 58.8 | 0
Oc1ccc(-c2csc(Nc3cccc4ccccc34)n2)cc1O | 0 | 0 | 0 | 52.0 | 0
O=C(O)CCCC(=O)N1CC(=O)Nc2ccccc21 | 0 | 0 | 0 | 0 | 0
O=C(NCCC(=O)N1CCC2(CC1)NCCc1[nH]cnc12)c1ccc(Br)cc1 | 0 | 0 | 0 | 0 | 0
CCC(C)c1ccc(OCc2ccc(C(=O)OC)o2)cc1 (configuration not stated) | - | 0 | 0 | 0 | 0
Clc1ccc(/C=N/c2c(-c3ccc(Cl)cc3)nc3n2CCS3)cc1 | 0 | 89 | 0 | 0 | 0
